Granule exo inh: lytic granule exocytosis inhibition; TALL-104 LAMP-1 surface exposure, flow cytometry; cells stimulated with thapsigargin and PMA; AID 651702; 0.66% of 360,000 active; inhibition, % at 10 µM;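 active = inhibition above about 55%, limit read from the data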
UPR XBP1 act: adaptive UPR (XBP1) activation; activation, % at 20 µM; 0.33% of 330,000 active; CHO-XBP1 luciferase reporter, IRE1-XBP1 UPR activation, luminescence; percent of tunicamycin response, DMSO as zero;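 active = versus positive control, 20 µM dose yields 30% or more activation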;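 note: 100% = tunicamycin at 10 µg/mL and 0% = DMSO only wells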
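Material: CHO-XBP1 cells stably carrying IRE1-XBP1-driven luciferase reporter | Medium: F12 with 10% serum | Compound dosing: 20 µM single concentration, DMSO 1% | Incubation: Overnight seeding at 37 °C, 6 h compound treatment at 37 °C | Detection: Steady-Glo luminescence read | Read-out basis: % activation of reporter signal versus tunicamycin and DMSO controls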
Mdm2-MdmX inh: disrupts the human Mdm2-MdmX interaction; AID 485346; O15151+Q00987; 3% of 330,000 active; inhibition, % at 8 µM; SaOS-2 split-luciferase Mdm2/MdmX complementation, luminescence;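 active = inhibition of at least 50% at 8 µM in the primary screen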
Target sequence (O15151 whole entry, looked up): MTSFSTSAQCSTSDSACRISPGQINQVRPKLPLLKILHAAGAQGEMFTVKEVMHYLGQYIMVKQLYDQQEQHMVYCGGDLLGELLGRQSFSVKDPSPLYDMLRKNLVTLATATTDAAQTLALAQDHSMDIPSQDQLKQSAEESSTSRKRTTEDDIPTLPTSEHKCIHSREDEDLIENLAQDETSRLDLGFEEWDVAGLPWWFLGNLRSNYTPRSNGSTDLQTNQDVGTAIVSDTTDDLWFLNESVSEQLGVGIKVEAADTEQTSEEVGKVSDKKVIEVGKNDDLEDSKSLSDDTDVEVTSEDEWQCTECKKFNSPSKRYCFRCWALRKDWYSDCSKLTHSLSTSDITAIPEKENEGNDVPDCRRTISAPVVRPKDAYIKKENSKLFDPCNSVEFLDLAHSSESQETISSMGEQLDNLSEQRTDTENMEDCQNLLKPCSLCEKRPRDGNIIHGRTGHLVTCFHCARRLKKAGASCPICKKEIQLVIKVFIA
Target sequence (Q00987 whole entry, looked up): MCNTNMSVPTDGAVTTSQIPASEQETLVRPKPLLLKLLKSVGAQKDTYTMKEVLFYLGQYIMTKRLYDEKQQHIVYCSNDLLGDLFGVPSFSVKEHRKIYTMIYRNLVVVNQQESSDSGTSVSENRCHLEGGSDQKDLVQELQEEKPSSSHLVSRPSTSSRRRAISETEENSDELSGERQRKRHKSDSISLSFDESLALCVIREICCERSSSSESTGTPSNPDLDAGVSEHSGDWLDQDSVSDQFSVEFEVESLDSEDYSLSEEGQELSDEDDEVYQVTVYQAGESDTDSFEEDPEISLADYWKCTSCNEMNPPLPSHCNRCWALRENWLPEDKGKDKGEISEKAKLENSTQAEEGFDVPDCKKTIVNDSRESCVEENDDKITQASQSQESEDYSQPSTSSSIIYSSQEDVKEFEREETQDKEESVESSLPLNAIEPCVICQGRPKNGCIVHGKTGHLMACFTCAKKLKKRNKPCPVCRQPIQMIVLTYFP
UPR CHOP act: activators of apoptotic arm of unfolded protein response (CHOP). CHO-CHOP luciferase reporter, UPR activation, luminescence; percent of tunicamycin response over DMSO baseline. activation, % at 10 µM. 0.34% of 330,000 active;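 active = at 10 µM dose, activation of 40% or more, normalized to positive control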;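 note: 100% = tunicamycin at 10 µg/mL and 0% = DMSO alone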
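Dosing – one dose, 10 µM in 0.5% DMSO · System – CHO-CHOP cells, stable luciferase reporter of PERK-eIF2a-CHOP signalling · Input – 500 cells/well · Control set – tunicamycin 10 µg/mL final as positive, DMSO-only wells as negative · Timing – 6 h compound treatment, 37 °C · Measure – % activation vs tunicamycin · Technique – luminescence read with Steady-Glo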
ABHD5 PLIN5 PPI: blocks binding of human ABHD5 to perilipin-5; Q00G26+Q8WTS1; Split G. princeps luciferase complementation, luminescence, 4 h; inhibition, % at 4 µM; 0.78% of 360,000 active;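 active = inhibition above the mean inhibition across every tested compound plus 3 SD, cut at about 22% in these data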;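 note: 0% = DMSO only wells and the 100% control is not disclosed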
Mdm2-MdmX conf: confirmation of human Mdm2/MdmX interaction inhibitors; inhibition, % at 8 µM; shares compounds with Mdm2-MdmX inh; 55% of 10,000 active; Mdm2-MdmX binding, luminescent assay; in the data active = inhibition above about 40%
Full FLuc ctr: counter-screen for Mdm2/MdmX inhibitors: full-length luciferase. 77% of 6,200 active. SaOS-2 full-length luciferase counterscreen, luminescence. inhibition, % at 8 µM. shares compounds with Mdm2-MdmX inh. AID 504607;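 active = mean inhibition at 8 µM reaching about 37%, which flags the compound as non-specific, limit read from the data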;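 note: p53-null SaOS-2 cells with luciferase driven by a doxycycline-inducible promoter; compound on cells about two nights before reading with doxycycline added after day one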
* hit, by the source's call; . = not tested or not shown. This is a sample that favours compounds with a hit; in the whole collection about 4% have one here.

SMILES	Granule exo inh	UPR XBP1 act	Mdm2-MdmX inh	UPR CHOP act	ABHD5 PLIN5 PPI	Mdm2-MdmX conf	Full FLuc ctr
COc1ccc(NC(=O)Nc2cccc3c2O[C@H](CN(C)Cc2ccc(-c4ccccc4)cc2)[C@@H](C)CN([C@H](C)CO)C3=O)cc1	-12.2	3.3	90.7*	-0.7	7.9	63.0*	31.0
O=C1Nc2ccc(Br)cc2C12NNc1ccccc1O2 (centres undefined)	-4.2	9.0	76.4*	1.9	5.0	22.6	.
Cc1ccc(OCCN2C(=O)C(=O)c3cc(C)ccc32)cc1	71.7*	17.9	62.5*	1.8	8.5	61.4*	79.2*
Cc1cc(=O)oc2cc(OCc3ccc(C(=O)OCC(=O)NC4CCS(=O)(=O)C4)cc3)ccc12 (centres undefined)	-2.7	4.3	51.3*	11.1	-1.4	15.1	.
COc1ccc2cc3c(N)nn(C(=O)c4ccc(Cl)c([N+](=O)[O-])c4)c3nc2c1	-1.5	-0.2	83.5*	-2.4	2.2	88.5*	56.8*
COc1ccc(C(=O)N(C)CCCC2CCCC2)cc1OC1CCN(C(C)C)CC1	7.3	-6.1	55.0*	1.9	0.1	35.5	72.3*
COc1ccc2cc3c(N)nn(C(=O)c4ccccc4[N+](=O)[O-])c3nc2c1	-4.5	-1.5	93.3*	1.0	-2.2	87.3*	51.4*
Cc1cc(NCc2ccccn2)n2ncc(-c3ccccc3)c2n1	11.5	6.8	-7.2	15.5	9.6	.	.
C[C@@H]1CN([C@@H](C)CO)C(=O)c2cccc(NC(=O)Nc3ccc(F)cc3)c2O[C@@H]1CN(C)Cc1ccc(Oc2ccccc2)cc1	-3.4	16.1	76.3*	15.2	5.9	22.0	.
COc1cc(OC)cc(C(=O)NNC(=O)c2ccccn2)c1	-2.9	1.9	51.3*	-1.5	8.2	47.1*	51.4*
CC(C)C[C@H](NC(=O)c1[nH]cnc1C(=O)Nc1ccc(CNC(=O)OC(C)(C)C)cc1)C(=O)OC(C)(C)C	12.8	11.5	52.5*	4.6	-7.3	-8.9	.
COc1ccccc1NC(=O)c1c(C)nn(-c2ccccc2)c1Cl	22.1	0.1	26.9	2.4	1.6	.	.
COc1cc(NC(=O)CSc2nnc(Cn3nnc4ccccc43)n2C)cc(OC)c1	-1.0	1.7	-1.6	-1.0	-1.0	.	.
O=C(Nc1ccc(F)c(Cl)c1)C1CCN(c2ncnc3c2nc2n3CCCCC2)CC1	3.0	-7.4	47.4	0.8	-0.8	.	.
CCC(C)[C@H](NC(=O)N1CC(=O)Nc2ccccc21)C(=O)Nc1ccccc1C (some centres undefined)	2.4	0.8	67.0*	2.7	8.2	64.1*	39.1*
COc1ccc(/C=N/OCC(=O)NCC(C)C)c(OC)c1	2.1	-4.3	3.6	-2.4	-1.1	.	.
Cc1ccc(/C=C/C(=O)OC(C)C(=O)Nc2ncc(Cl)cc2Cl)o1 (centres undefined)	-7.5	-3.1	-1.0	0.6	1.4	.	.
C/C(=N\NC(=O)c1ccc2c(c1)OCCO2)c1ccccc1	-0.2	-11.5	71.3*	-9.3	-6.3	-12.9	.
CC(=O)OC(C)(C)/C=C/C(=O)[C@](C)(O)C1[C@H](O)C[C@@]2(C)C3CC=C4C(C=C(O[C@@H]5O[C@H](CO)[C@@H](O)[C@H](O)[C@H]5O)C(=O)C4(C)C)[C@]3(C)C(=O)C[C@]12C (some centres undefined)	-8.8	0.5	96.1*	8.0	14.5	-8.5	.
COCCCNC(=O)C[C@@H]1C[C@@]2(C(=O)OC)CCCCC=C2N(Cc2ccccc2)C1=O	-8.4	.	.	.	4.8	.	.
CC1CCCC(C)N1CCCNC(=O)c1cc2c(s1)-c1ccccc1OC2 (centres undefined)	31.5	-4.2	61.2*	2.5	3.1	26.1	.
CC(=O)n1cc(N(C(=O)CCl)c2ccc(Cl)cc2)c2ccccc21	22.3	-8.0	98.6*	-8.4	10.1	100.0*	8.4
COc1ccccc1-n1cnc(N)c1C(C)=O	-2.4	-1.9	7.9	-2.2	-1.3	.	.
Cn1nc(-c2ccc(N3CCCCC3)c(NC(=O)c3ccco3)c2)c2ccccc2c1=O	27.5	16.9	88.0*	3.7	5.9	43.5*	40.9*
NC(=NC(=O)c1ccc(OC(F)(F)F)cc1)c1ccc(C(F)(F)F)cn1	0.9	-0.1	12.3	1.6	1.9	.	.
SMILES	Granule exo inh	UPR XBP1 act	Mdm2-MdmX inh	UPR CHOP act	ABHD5 PLIN5 PPI	Mdm2-MdmX conf	Full FLuc ctr
O=C(OCC(=O)N1CCCC1)c1cc(Br)ccc1Cl	4.2	1.4	-2.8	-0.6	6.0	.	.
N=c1ccn2c(n1)O[C@H]1[C@@H](CO)[C@H](O)O[C@H]12	-3.6	-4.8	69.5*	-2.3	6.8	61.2*	43.0*
Cc1cccc(C)c1NC(=S)N/N=C/c1ccc(OCCC(C)C)cc1	-0.6	0.5	25.9	-0.6	-10.1	.	.
CC(=O)c1ccc(N2CCN(C(=O)/C=C/c3ccc4ccccc4n3)CC2)cc1	-2.4	0.8	68.6*	7.4	4.6	51.9*	66.3*
COCCNC(=S)N(CCN(C)C)Cc1cc2cc3c(cc2[nH]c1=O)OCO3	3.4	-1.0	6.1	2.4	-4.7	.	.
CN(CCS(=O)(=O)c1ccc(Cl)cc1)Cc1cccnc1	2.8	0.4	-9.5	-0.1	2.5	.	.
Oc1ccc(CCNc2c3ccccc3nc3ccccc23)cc1O	-8.5	-2.2	64.0*	1.2	-5.0	51.2*	76.2*
CN(C)CCCn1c(=O)n(C2CCCCC2)c(=O)c2c3c(sc21)CCCCC3	26.1	-0.8	89.7*	1.7	12.2	72.2*	66.1*
CC(=O)Nc1ccc(S(=O)(=O)Nc2nc(CN3CCOCC3)nc3sc4c(c23)CCCC4)cc1	-3.3	0.8	16.7	0.3	3.8	.	.
CCCCCCCn1c(=N)n(CC(=O)c2ccco2)c2ccccc21	7.3	-1.4	63.1*	0.7	2.4	16.1	.
CC1CCCCN1CCNC(=O)c1ccc2c(c1)N(Cc1ccccc1F)C(=O)c1ccccc1S2=O (centres undefined)	18.5	4.0	33.4	2.5	3.1	.	.
O=C(NC(=S)Nc1ccc(N2CCN(C(=O)c3ccccc3)CC2)cc1)c1cccs1	-5.4	-1.4	51.2*	-1.9	-1.7	28.8	.
C=CCc1ccc(OCC(O)CN2CCN(c3ccccc3OC)CC2)c(OC)c1 (centres undefined)	-1.9	-7.0	8.7	0.1	2.5	.	.
COC(=O)C[C@H]1C=C[C@H](NS(=O)(=O)c2cn(C)cn2)[C@@H](CO)O1	8.4	.	.	.	-11.5	.	.

Screens from PubChem BioAssay.
